Calls of active or inactive are those of the source. No cut-off for these calls is given here.
Legend:
MCF7 = test: Cytotoxicity against human MCF7 cells; assay type: functional, cell-based
Summary of the method: (§1)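 SRB assay. 5000 cells/well were seeded in medium with 10% serum and left 18-20 h at 5% CO2 to adhere. Final compound 0 to 100 μM for 48 h at 37 °C; DMSO vehicle, doxorubicin positive control. Cells fixed in 10% TCA 1 h at 4 °C, stained 30 min with 0.057% SRB, washed with 1% acetic acid. Dye solubilised in 10 mM Tris base, A510 read, IC50 derived.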

HeLa = test: Cytotoxicity against human HeLa cells; assay type: functional, cell-based; summary of the method: as §1
A549 = test: Cytotoxicity against human A549 cells; assay type: functional, cell-based; summary of the method: as §1
DU-145 [1] = test: Cytotoxicity against human DU145 cells; assay type: functional, cell-based; summary of the method: as §1
DU-145 [2] = test: Cytotoxicity against human DU145 cells assessed as change in cell morphology at 5 to 25 uM after 48 hrs by microscopic analysis; assay type: functional, cell-based
Summary of the method: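 DU145 cells seeded in 24-well plates and left 18-20 h, then exposed to increasing concentrations for 48 h with a DMSO comparison. Morphology examined and imaged by light microscopy.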

DU-145 [3] = test: Cell cycle arrest in human DU145 cells assessed as accumulation at S phase at 10 uM after 48 hrs by propidium iodide staining-based flow cytometric analysis (reference value: 5.77%); assay type: functional
DU-145 [4] = test: Cell cycle arrest in human DU145 cells assessed as accumulation at G0/G1 phase at 5 uM after 48 hrs by propidium iodide staining-based flow cytometric analysis (reference value: 70.54%); assay type: functional
DU-145 [5] = test: Cell cycle arrest in human DU145 cells assessed as accumulation at G0/G1 phase at 20 uM after 48 hrs by propidium iodide staining-based flow cytometric analysis (reference value: 70.54%); assay type: functional
DU-145 [6] = test: Cell cycle arrest in human DU145 cells assessed as accumulation at G2/M phase at 5 uM after 48 hrs by propidium iodide staining-based flow cytometric analysis (reference value: 23.09%); assay type: functional
DU-145 [7] = test: Cell cycle arrest in human DU145 cells assessed as accumulation at G0/G1 phase at 25 uM after 48 hrs by propidium iodide staining-based flow cytometric analysis (reference value: 70.54%); assay type: functional
DU-145 [8] = test: Induction of apoptosis in human DU145 cells assessed as caspase-3 activation using Ac-DEVD-AMC as substrate after 48 hrs by fluorometric analysis; assay type: functional, cell-based
Summary of the method: (§2)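 DU145 exposed to several concentrations for 48 h; DMSO negative, doxorubicin positive control. Cells lysed in 50 mM HEPES, 5 mM CHAPS, 5 mM DTT, pH 7.5. Lysate incubated with substrate in 20 mM HEPES pH 7.5, 0.1% CHAPS, 2 mM EDTA, 5 mM DTT for 2 h at 37 °C. AMC read at ex/em 380/460 nm (caspase-3), AFC at 400/505 nm (caspase-9). Values normalised to Bradford protein and expressed relative to DMSO; triplicates, means.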

DU-145 [9] = test: Cytotoxicity against human DU145 cells assessed as inhibition of colony formation on soft agar media after 9 days by crystal violet staining-based microscopic analysis; assay type: functional, cell-based
Summary of the method: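 Soft agar assay. Base layer was 0.5% agar in growth medium with 10% serum. On top, 2.5×10^4 DU145 cells were set in 0.35% agar containing compound (0–25 μM). Medium plus compound replenished every 3 days for 9 days. Stained with 0.005% crystal violet, then colonies photographed and counted under a microscope.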

DU-145 [10] = test: Cell cycle arrest in human DU145 cells assessed as accumulation at G2/M phase at 25 uM after 48 hrs by propidium iodide staining-based flow cytometric analysis (reference value: 23.09%); assay type: functional
DU-145 [11] = test: Cell cycle arrest in human DU145 cells assessed as accumulation at S phase at 5 uM after 48 hrs by propidium iodide staining-based flow cytometric analysis (reference value: 5.77%); assay type: functional
DU-145 [12] = test: Cell cycle arrest in human DU145 cells assessed as accumulation at S phase at 15 uM after 48 hrs by propidium iodide staining-based flow cytometric analysis (reference value: 5.77%); assay type: functional
DU-145 [13] = test: Cell cycle arrest in human DU145 cells assessed as accumulation at G0/G1 phase at 15 uM after 48 hrs by propidium iodide staining-based flow cytometric analysis (reference value: 70.54%); assay type: functional
DU-145 [14] = test: Cell cycle arrest in human DU145 cells assessed as accumulation at G2/M phase at 15 uM after 48 hrs by propidium iodide staining-based flow cytometric analysis (reference value: 23.09%); assay type: functional
DU-145 [15] = test: Induction of apoptosis in human DU145 cells assessed as change in mitochondrial membrane potential at 8.5 to 20 uM after 24 hrs by JC-1 dye-based assay; assay type: functional, cell-based
Summary of the method: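 DU145 seeded in 24-well plates and left 18 h at 37 °C, 5% CO2, then treated for 24 h, DMSO control. Stained with JC-1 working solution (stock mixed 1:1 with growth medium) for 20 min at 37 °C. Washed twice with medium, then red (aggregate) versus green (monomer) fluorescence viewed by microscopy.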

DU-145 [16] = test: Cell cycle arrest in human DU145 cells assessed as accumulation at G0/G1 phase at 10 uM after 48 hrs by propidium iodide staining-based flow cytometric analysis (reference value: 70.54%); assay type: functional
DU-145 [17] = test: Induction of senescence in human DU145 cells at 5 to 25 uM after 48 hrs by SA-beta-gal staining-based microscopic analysis; assay type: functional, cell-based
Summary of the method: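 DU145 in 24-well plates treated for 48 h. Cells washed with PBS and fixed 5 min at room temperature in 2% formaldehyde/0.2% glutaraldehyde. Stained overnight at 37 °C in 40 mM citric acid/Na phosphate (pH 6.0), 5 mM each ferro- and ferricyanide, 150 mM NaCl, 2 mM MgCl2, 1 mg/ml X-gal. Positive cells observed and photographed by microscopy.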

DU-145 [18] = test: Cell cycle arrest in human DU145 cells assessed as accumulation at S phase at 25 uM after 48 hrs by propidium iodide staining-based flow cytometric analysis (reference value: 5.77%); assay type: functional
DU-145 [19] = test: Cell cycle arrest in human DU145 cells assessed as accumulation at G2/M phase at 20 uM after 48 hrs by propidium iodide staining-based flow cytometric analysis (reference value: 23.09%); assay type: functional
DU-145 [20] = test: Induction of apoptosis in human DU145 cells assessed as caspase-9 activation using Ac-LEHD-AFC as substrate after 48 hrs by fluorometric analysis; assay type: functional, cell-based; summary of the method: as §2
DU-145 [21] = test: Cell cycle arrest in human DU145 cells assessed as accumulation at G2/M phase at 10 uM after 48 hrs by propidium iodide staining-based flow cytometric analysis (reference value: 23.09%); assay type: functional
DU-145 [22] = test: Cell cycle arrest in human DU145 cells assessed as accumulation at S phase at 20 uM after 48 hrs by propidium iodide staining-based flow cytometric analysis (reference value: 5.77%); assay type: functional

## C=C[C@H]1OC(=O)N(c2ccc(N3CCOCC3)c(F)c2)[C@@H]1c1ccc(OC)cc1
MCF7
  IC50: 70 µM
HeLa
  IC50: 48.6 µM
A549
  IC50: 24.4 µM
DU-145 [1]
  IC50: 48.2 µM

## COc1ccc([C@@H]2[C@@H](CCO)OC(=O)N2c2ccc(N3CCOCC3)c(F)c2)cc1
MCF7
  IC50: > 100 µM
HeLa
  IC50: 43.2 µM
A549
  IC50: 30.3 µM
DU-145 [1]
  IC50: 69.5 µM

## COc1ccc([C@@H]2[C@H](COC(=O)c3ccccc3)OC(=O)N2c2ccc(N3CCOCC3)c(F)c2)cc1
MCF7
  IC50: 69.4 µM
HeLa
  IC50: 19.2 µM
A549
  IC50: 24.8 µM
DU-145 [1]
  IC50: 30.8 µM

## COc1cccc2c1C(=O)c1c(O)c3c(c(O)c1C2=O)C[C@@](O)(C(=O)CO)C[C@@H]3O[C@H]1C[C@H](N)[C@H](O)[C@H](C)O1 [DOXORUBICIN]
HeLa
  IC50: 10.9 µM
A549
  IC50: 8.4 µM
DU-145 [1]
  IC50: 6.7 µM

## COc1ccc([C@@H]2[C@@H](COC(=O)c3ccccc3)OC(=O)N2c2ccc(N3CCOCC3)c(F)c2)cc1
MCF7
  IC50: 74 µM
HeLa
  IC50: 57.6 µM
A549
  IC50: 23.9 µM
DU-145 [1]
  IC50: 21.1 µM

## COc1ccc([C@@H]2[C@@H](CNC(C)=O)OC(=O)N2c2ccc(N3CCOCC3)c(F)c2)cc1
MCF7
  IC50: > 100 µM
HeLa
  IC50: 51.3 µM
A549
  IC50: 54.4 µM
DU-145 [1]
  IC50: 26.8 µM

## COc1ccc([C@@H]2[C@H](CO)OC(=O)N2c2ccc(N3CCOCC3)c(F)c2)cc1
MCF7
  IC50: 36.1 µM
HeLa
  IC50: 35.9 µM
A549
  IC50: 43.2 µM
DU-145 [1]
  IC50: 38.5 µM

## COc1ccc([C@H]2NC(=O)O[C@@H]2CO)cc1
MCF7
  IC50: > 100 µM
HeLa
  IC50: 56.7 µM
A549
  IC50: 31.2 µM
DU-145 [1]
  IC50: 40.6 µM

## CC[C@H]1OC(=O)N(c2ccc(N3CCOCC3)c(F)c2)[C@@H]1c1ccc(OC)cc1
DU-145 [2]
  Activity: Active
DU-145 [3]
  Activity: 3.85%
DU-145 [4]
  Activity: 75.65%
DU-145 [5]
  Activity: 80.5%
DU-145 [6]
  Activity: 19.45%
DU-145 [7]
  Activity: 91.11%
DU-145 [8]
  Activity: Dose-dependent effect
MCF7
  IC50: > 100 µM
DU-145 [9]
  inhibition: Dose-dependent effect
DU-145 [10]
  Activity: 6.54%
DU-145 [11]
  Activity: 4.61%
HeLa
  IC50: 23.3 µM
DU-145 [12]
  Activity: 3.56%
DU-145 [13]
  Activity: 79.14%
DU-145 [14]
  Activity: 16.7%
A549
  IC50: 13.4 µM
DU-145 [15]
  Activity: Active
DU-145 [16]
  Activity: 75.29%
DU-145 [1]
  IC50: 9.47 µM
DU-145 [17]
  Activity: Active
DU-145 [18]
  Activity: 0.79%
DU-145 [19]
  Activity: 16.19%
DU-145 [20]
  Activity: Dose-dependent effect
DU-145 [21]
  Activity: 20.49%
DU-145 [22]
  Activity: 1.93%

## C=CC(=O)OCCC(=O)OC[C@H]1OC(=O)N(c2ccc(N3CCOCC3)c(F)c2)[C@@H]1c1ccc(OC)cc1
MCF7
  IC50: 38.2 µM
HeLa
  IC50: 42.7 µM
A549
  IC50: 14.2 µM
DU-145 [1]
  IC50: 8.69 µM

## C=CC(=O)OCCC(=O)OC[C@@H]1OC(=O)N(c2ccc(N3CCOCC3)c(F)c2)[C@@H]1c1ccc(OC)cc1
MCF7
  IC50: 61.5 µM
HeLa
  IC50: 28.6 µM
A549
  IC50: 42.4 µM
DU-145 [1]
  IC50: 31.8 µM

## COc1ccc([C@H]2NC(=O)O[C@H]2CO)cc1
MCF7
  IC50: 82.4 µM
HeLa
  IC50: 26 µM
A549
  IC50: 25.5 µM
DU-145 [1]
  IC50: 46.5 µM

## C=C[C@H]1OC(=O)N[C@@H]1c1ccc(OC)cc1
MCF7
  IC50: > 100 µM
HeLa
  IC50: 39.8 µM
A549
  IC50: 21.3 µM
DU-145 [1]
  IC50: 32.8 µM

## COc1ccc([C@@H]2[C@@H](CN)OC(=O)N2c2ccc(N3CCOCC3)c(F)c2)cc1
MCF7
  IC50: > 100 µM
HeLa
  IC50: > 100 µM
A549
  IC50: 21.2 µM
DU-145 [1]
  IC50: 33 µM

## COc1ccc([C@@H]2[C@@H](CO)OC(=O)N2c2ccc(N3CCOCC3)c(F)c2)cc1
MCF7
  IC50: > 100 µM
HeLa
  IC50: 86.6 µM
A549
  IC50: 24.6 µM
DU-145 [1]
  IC50: 24.9 µM
